Measurements from ChEMBL document CHEMBL3352325, “Synthesis and biological evaluation of novel aniline-derived asiatic acid derivatives as potential anticancer agents” (Eur J Med Chem, 2014).

Assays:
[1] = system: MGC-803; test: Cytotoxicity against human MGC803 cells after 48 hrs by MTT assay; assay type: functional, cell-based; conditions: MGC-803, 48 h
Outline: (§1)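 Cells grown in medium with 10% heat-inactivated FBS, 5% CO2, 37 °C. Compounds given in medium with 1% DMSO at 1.25–20 graded concentrations; 1% DMSO medium served as control. MTT (5 mg/mL) added, formazan dissolved in DMSO, absorbance read at 570/630 nm. Survival expressed relative to negative control. IC50 by Bliss method (n=5), at least three independent experiments, mean ± SD.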

[2] = system: NCI-H460; test: Cytotoxicity against human NCI-H460 cells after 48 hrs by MTT assay; assay type: functional, cell-based; conditions: NCI-H460, 48 h; outline: as §1
[3] = system: HepG2; test: Cytotoxicity against human HepG2 cells after 48 hrs by MTT assay; assay type: functional, cell-based; conditions: HepG2, 48 h; outline: as §1
[4] = system: HeLa; test: Cytotoxicity against human HeLa cells after 48 hrs by MTT assay; assay type: functional, cell-based; outline: as §1
[5] = Cytotoxicity against human SMMC-7404 cells after 48 hrs by MTT assay; assay type: functional, cell-based; conditions: SMMC-7404, 48 h; outline: as §1
[6] = system: HUVEC; test: Cytotoxicity against human HUVEC cells after 48 hrs by MTT assay; assay type: cell-based; outline: as §1

| Compound | IC50 [1] | IC50 [2] | IC50 [3] | IC50 [4] | IC50 [5] | IC50 [6] |
| --- | --- | --- | --- | --- | --- | --- |
| C[C@H]1[C@H](C)CC[C@]2(C(=O)Nc3ccc(Br)cc3)CC[C@]3(C)C(=CC(=O)[C@@H]4[C@@]5(C)C[C@@H](O)[C@H](O)[C@@](C)(CO)[C@@H]5CC[C@]43C)[C@H]12 | 20.6 µM | 31.2 µM | 21.3 µM | 18.5 µM | > 100 µM | > 100 µM |
| Cc1ccc(C)c(NC(=O)[C@]23CC[C@@H](C)[C@H](C)[C@H]2C2=CC(=O)[C@@H]4[C@@]5(C)C[C@@H](O)[C@H](O)[C@@](C)(CO)[C@@H]5CC[C@@]4(C)[C@]2(C)CC3)c1 | 20.7 µM | 27.5 µM | 25.5 µM | 16 µM | 15.7 µM | > 100 µM |
| C[C@H]1[C@H](C)CC[C@]2(C(=O)Nc3ccc(Cl)cc3)CC[C@]3(C)C(=CC(=O)[C@@H]4[C@@]5(C)C[C@@H](O)[C@H](O)[C@@](C)(CO)[C@@H]5CC[C@]43C)[C@H]12 | 22.5 µM | 12.8 µM | 29.8 µM | 13.1 µM | 17.2 µM | > 100 µM |
| C[C@H]1[C@H](C)CC[C@]2(C(=O)Nc3ccc(Br)c(F)c3)CC[C@]3(C)C(=CC(=O)[C@@H]4[C@@]5(C)C[C@@H](O)[C@H](O)[C@@](C)(CO)[C@@H]5CC[C@]43C)[C@H]12 | 16 µM | 16.4 µM | 28.4 µM | 9.71 µM | 17.4 µM | > 100 µM |
| C[C@H]1[C@H](C)CC[C@]2(C(=O)Nc3ccc(F)c(Cl)c3)CC[C@]3(C)C(=CC(=O)[C@@H]4[C@@]5(C)C[C@@H](O)[C@H](O)[C@@](C)(CO)[C@@H]5CC[C@]43C)[C@H]12 | 14.1 µM | 24.2 µM | 19.4 µM | 14.2 µM | 19.1 µM | > 100 µM |
| COc1ccc(NC(=O)[C@]23CC[C@@H](C)[C@H](C)[C@H]2C2=CC(=O)[C@@H]4[C@@]5(C)C[C@@H](O)[C@H](O)[C@@](C)(CO)[C@@H]5CC[C@@]4(C)[C@]2(C)CC3)cc1 | 30.1 µM | > 100 µM | 16.6 µM | > 100 µM | > 100 µM | > 100 µM |
| C[C@H]1[C@H](C)CC[C@]2(C(=O)Nc3ccc(Cl)c(Cl)c3)CC[C@]3(C)C(=CC(=O)[C@@H]4[C@@]5(C)C[C@@H](O)[C@H](O)[C@@](C)(CO)[C@@H]5CC[C@]43C)[C@H]12 | 13.9 µM | 21.4 µM | 13.8 µM | 12.4 µM | 17.2 µM | > 100 µM |
| C[C@H]1[C@H](C)CC[C@]2(C(=O)Nc3cccc4ccccc34)CC[C@]3(C)C(=CC(=O)[C@@H]4[C@@]5(C)C[C@@H](O)[C@H](O)[C@@](C)(CO)[C@@H]5CC[C@]43C)[C@H]12 | 19.9 µM | 16.6 µM | 21.3 µM | 14 µM | 20.4 µM | > 100 µM |
| C[C@H]1[C@H](C)CC[C@]2(C(=O)Nc3ccccc3)CC[C@]3(C)C(=CC(=O)[C@@H]4[C@@]5(C)C[C@@H](O)[C@H](O)[C@@](C)(CO)[C@@H]5CC[C@]43C)[C@H]12 | > 100 µM | 12.2 µM | > 100 µM | 26.9 µM | > 100 µM | > 100 µM |
| COc1ccccc1NC(=O)[C@]12CC[C@@H](C)[C@H](C)[C@H]1C1=CC(=O)[C@@H]3[C@@]4(C)C[C@@H](O)[C@H](O)[C@@](C)(CO)[C@@H]4CC[C@@]3(C)[C@]1(C)CC2 | 19 µM | 18.4 µM | 10.9 µM | 34.5 µM | 16.2 µM | > 100 µM |
| C[C@H]1[C@H](C)CC[C@]2(C(=O)O)CC[C@]3(C)C(=CC[C@@H]4[C@@]5(C)C[C@@H](O)[C@H](O)[C@@](C)(CO)[C@@H]5CC[C@]43C)[C@H]12 [ASIATIC ACID] | 22.6 µM | 39.6 µM | 34.9 µM | 37.3 µM | 40.8 µM | > 100 µM |
| COc1cccc(NC(=O)[C@]23CC[C@@H](C)[C@H](C)[C@H]2C2=CC(=O)[C@@H]4[C@@]5(C)C[C@@H](O)[C@H](O)[C@@](C)(CO)[C@@H]5CC[C@@]4(C)[C@]2(C)CC3)c1 | 24.3 µM | 23.1 µM | 8.89 µM | 17.8 µM | 23.5 µM | > 100 µM |
| Cc1ccc(NC(=O)[C@]23CC[C@@H](C)[C@H](C)[C@H]2C2=CC(=O)[C@@H]4[C@@]5(C)C[C@@H](O)[C@H](O)[C@@](C)(CO)[C@@H]5CC[C@@]4(C)[C@]2(C)CC3)cc1Cl | 20.1 µM | 19.1 µM | 18.4 µM | 16 µM | 20.6 µM | > 100 µM |
| Cc1ccc(NC(=O)[C@]23CC[C@@H](C)[C@H](C)[C@H]2C2=CC(=O)[C@@H]4[C@@]5(C)C[C@@H](O)[C@H](O)[C@@](C)(CO)[C@@H]5CC[C@@]4(C)[C@]2(C)CC3)cc1 | 14.6 µM | 30.2 µM | 22.6 µM | 32.5 µM | > 100 µM | > 100 µM |
| C[C@H]1[C@H](C)CC[C@]2(C(=O)Nc3ccccc3F)CC[C@]3(C)C(=CC(=O)[C@@H]4[C@@]5(C)C[C@@H](O)[C@H](O)[C@@](C)(CO)[C@@H]5CC[C@]43C)[C@H]12 | 19.9 µM | 61.6 µM | > 100 µM | 32.5 µM | 23.2 µM | > 100 µM |
| O=c1[nH]cc(F)c(=O)[nH]1 [FLUOROURACIL] |  |  | 30 µM |  | 40.2 µM |  |
| C[C@H]1[C@H](C)CC[C@]2(C(=O)Nc3cccc(Cl)c3)CC[C@]3(C)C(=CC(=O)[C@@H]4[C@@]5(C)C[C@@H](O)[C@H](O)[C@@](C)(CO)[C@@H]5CC[C@]43C)[C@H]12 | 19.4 µM | 24.4 µM | 11.6 µM | 14.2 µM | 34.4 µM | > 100 µM |
| Cc1cccc(NC(=O)[C@]23CC[C@@H](C)[C@H](C)[C@H]2C2=CC(=O)[C@@H]4[C@@]5(C)C[C@@H](O)[C@H](O)[C@@](C)(CO)[C@@H]5CC[C@@]4(C)[C@]2(C)CC3)c1 | 21.2 µM | 21.8 µM | 19.4 µM | 14.6 µM | 16.1 µM | > 100 µM |
| C[C@H]1[C@H](C)CC[C@]2(C(=O)Nc3cccc(Br)c3)CC[C@]3(C)C(=CC(=O)[C@@H]4[C@@]5(C)C[C@@H](O)[C@H](O)[C@@](C)(CO)[C@@H]5CC[C@]43C)[C@H]12 | 15.5 µM | 24.8 µM | 20.4 µM | 16.2 µM | 22.4 µM | > 100 µM |
| Cc1cc(Br)ccc1NC(=O)[C@]12CC[C@@H](C)[C@H](C)[C@H]1C1=CC(=O)[C@@H]3[C@@]4(C)C[C@@H](O)[C@H](O)[C@@](C)(CO)[C@@H]4CC[C@@]3(C)[C@]1(C)CC2 | 14.6 µM | 23.8 µM | 22.8 µM | 15.7 µM | 17 µM | > 100 µM |
| C[C@H]1[C@H](C)CC[C@]2(C(=O)Nc3ccc(F)cc3)CC[C@]3(C)C(=CC(=O)[C@@H]4[C@@]5(C)C[C@@H](O)[C@H](O)[C@@](C)(CO)[C@@H]5CC[C@]43C)[C@H]12 | 26.6 µM | 31.9 µM | > 100 µM | 20.8 µM | > 100 µM | > 100 µM |
